The source made the active and inactive calls. The calls are words filed in the database; no cut-off is given here.
How the values were obtained:
[1] = target: Tyrosine-protein kinase ABL1 (Homo sapiens) (UniProt P00519); assay: Inhibition of ABL assessed as remaining activity at 0.1 uM by radiolabeled kinase assay relative to control
[2] = target: Tyrosine-protein kinase JAK1 (Homo sapiens) (UniProt P23458); assay: Inhibition of JAK1 assessed as remaining activity at 0.1 uM by radiolabeled kinase assay relative to control
[3] = target: High affinity nerve growth factor receptor (Homo sapiens) (UniProt P04629); assay: Inhibition of TRKA assessed as remaining activity at 0.1 uM by radiolabeled kinase assay relative to control
[4] = target: Cyclin-dependent kinase 1/cyclin B1 (Homo sapiens) (UniProt P06493+P14635); assay: Inhibition of CDK1/cyclin B assessed as remaining activity at 0.1 uM by radiolabeled kinase assay relative to control; format: protein-complex assay
[5] = target: Epidermal growth factor receptor (Homo sapiens) (UniProt P00533); assay: Inhibition of EGFR assessed as remaining activity at 0.1 uM by radiolabeled kinase assay relative to control
[6] = target: Insulin-like growth factor 1 receptor (Homo sapiens) (UniProt P08069); assay: Inhibition of IGF1R assessed as remaining activity at 0.1 uM by radiolabeled kinase assay relative to control
Homo sapiens [7] = species on record: Homo sapiens; assay: Inhibition of human recombinant UAE assessed as inhibition of UbcH6-Ub complex formation at 0.001 to 10 uM after 1.5 hrs by Western blot analysis
In short: (§1)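 Cell-free gel assay. Purified human recombinant E1 incubated with its matching Ub/Ubl and E2 in 50 mM HEPES pH 7.4, 5 mM MgCl2, 1–20 μM ATP. Inhibitor at 0, 0.001, 0.01, 0.1, 1 or 10 μM, 1.5 h at room temperature. Products resolved by SDS-PAGE, immunoblotted and detected by ECL; densitometry used for semiquantitation.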

Homo sapiens [8] = species on record: Homo sapiens; assay: Inhibition of human recombinant NAE assessed as inhibition of NEDD8-UbcH12 complex formation at 1 nM after 1.5 hrs by Western blot analysis; in short: as §1
K562 = assay: Antiproliferative activity against human K562 cells after 72 hrs by CellTiter-Glo assay; format: functional, cell-based; details: K562, 72 h
In short: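 K562 leukemia cells exposed to increasing concentrations for 72 h; growth and viability read by CellTiter-Glo luminescence.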

[9] = target: Ubiquitin-like modifier-activating enzyme 5 (Homo sapiens) (UniProt Q9GZZ9); assay: Inhibition of human recombinant UBA5 assessed as inhibition of […]-UFM1 complex formation at 10 uM after 1.5 hrs by Western blot analysis; in short: as §1
[10] = target: Dual specificity mitogen-activated protein kinase kinase 1 (Homo sapiens) (UniProt Q02750); assay: Inhibition of MEK1 assessed as remaining activity at 0.1 uM by radiolabeled kinase assay relative to control
Homo sapiens [11] = species on record: Homo sapiens; assay: Inhibition of human recombinant NAE assessed as inhibition of NEDD8-UbcH12 complex formation at 0.001 to 10 uM after 1.5 hrs by Western blot analysis; in short: as §1
[12] = target: T1, NEDD8-activating enzyme E1 regulatory subunit (Homo sapiens) (UniProt Q13564); assay: Inhibition of APPBP1-mediated NEDD8 activation at […] after 1.5 hrs by Western blot analysis
T1 sequence (whole entry): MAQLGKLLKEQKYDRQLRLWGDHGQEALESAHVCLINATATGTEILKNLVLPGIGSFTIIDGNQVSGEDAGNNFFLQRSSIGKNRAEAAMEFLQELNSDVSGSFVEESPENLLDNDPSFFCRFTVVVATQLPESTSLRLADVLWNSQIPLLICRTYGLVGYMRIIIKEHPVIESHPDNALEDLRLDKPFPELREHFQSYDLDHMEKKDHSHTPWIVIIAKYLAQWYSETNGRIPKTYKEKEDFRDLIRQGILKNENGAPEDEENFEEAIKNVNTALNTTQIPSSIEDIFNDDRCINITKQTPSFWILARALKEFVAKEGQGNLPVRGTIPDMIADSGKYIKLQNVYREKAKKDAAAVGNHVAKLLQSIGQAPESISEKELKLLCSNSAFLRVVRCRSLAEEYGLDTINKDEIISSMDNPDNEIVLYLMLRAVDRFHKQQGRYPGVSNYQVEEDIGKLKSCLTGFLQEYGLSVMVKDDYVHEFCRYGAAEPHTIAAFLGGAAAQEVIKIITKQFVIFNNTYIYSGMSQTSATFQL

[13] = target: T2, Tyrosine-protein kinase JAK3 (Homo sapiens) (UniProt P52333); assay: Inhibition of JAK3 assessed as remaining activity at 0.1 uM by radiolabeled kinase assay relative to control
T2 sequence (whole entry): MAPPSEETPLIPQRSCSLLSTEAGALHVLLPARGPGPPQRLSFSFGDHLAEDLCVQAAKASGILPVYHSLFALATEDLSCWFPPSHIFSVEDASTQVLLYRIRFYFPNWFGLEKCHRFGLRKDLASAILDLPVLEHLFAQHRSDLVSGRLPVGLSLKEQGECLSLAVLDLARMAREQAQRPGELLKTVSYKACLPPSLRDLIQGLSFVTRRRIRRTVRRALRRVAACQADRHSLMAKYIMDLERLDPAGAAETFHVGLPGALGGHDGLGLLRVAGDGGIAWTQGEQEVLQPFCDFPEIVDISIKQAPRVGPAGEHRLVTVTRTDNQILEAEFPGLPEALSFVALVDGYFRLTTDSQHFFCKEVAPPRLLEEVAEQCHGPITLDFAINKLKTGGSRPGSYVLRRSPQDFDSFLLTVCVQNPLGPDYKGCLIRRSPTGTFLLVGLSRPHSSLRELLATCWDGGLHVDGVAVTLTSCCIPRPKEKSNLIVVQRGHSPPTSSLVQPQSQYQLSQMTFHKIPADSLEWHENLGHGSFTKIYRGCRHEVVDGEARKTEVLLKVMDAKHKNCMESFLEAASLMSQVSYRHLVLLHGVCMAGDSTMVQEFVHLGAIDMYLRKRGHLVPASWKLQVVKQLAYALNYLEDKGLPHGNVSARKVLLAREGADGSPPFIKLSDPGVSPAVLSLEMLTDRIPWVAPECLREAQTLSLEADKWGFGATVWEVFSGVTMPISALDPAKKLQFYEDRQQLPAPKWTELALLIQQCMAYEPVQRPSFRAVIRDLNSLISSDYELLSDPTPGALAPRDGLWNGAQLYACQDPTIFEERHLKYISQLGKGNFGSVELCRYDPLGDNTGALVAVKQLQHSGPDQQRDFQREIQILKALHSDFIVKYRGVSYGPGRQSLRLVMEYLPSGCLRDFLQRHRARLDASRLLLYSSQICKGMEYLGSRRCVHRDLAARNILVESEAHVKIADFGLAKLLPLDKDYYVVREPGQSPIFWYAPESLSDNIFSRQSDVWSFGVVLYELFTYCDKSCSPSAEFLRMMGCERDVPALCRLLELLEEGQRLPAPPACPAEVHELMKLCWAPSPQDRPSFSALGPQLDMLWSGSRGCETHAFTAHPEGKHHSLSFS

[14] = target: Calcium/calmodulin-dependent protein kinase type II subunit beta (Homo sapiens) (UniProt Q13554); assay: Inhibition of CAMK2b assessed as remaining activity at 0.1 uM by radiolabeled kinase assay relative to control

Chain of Tyrosine-protein kinase ABL1 (Homo sapiens) (P00519 whole entry): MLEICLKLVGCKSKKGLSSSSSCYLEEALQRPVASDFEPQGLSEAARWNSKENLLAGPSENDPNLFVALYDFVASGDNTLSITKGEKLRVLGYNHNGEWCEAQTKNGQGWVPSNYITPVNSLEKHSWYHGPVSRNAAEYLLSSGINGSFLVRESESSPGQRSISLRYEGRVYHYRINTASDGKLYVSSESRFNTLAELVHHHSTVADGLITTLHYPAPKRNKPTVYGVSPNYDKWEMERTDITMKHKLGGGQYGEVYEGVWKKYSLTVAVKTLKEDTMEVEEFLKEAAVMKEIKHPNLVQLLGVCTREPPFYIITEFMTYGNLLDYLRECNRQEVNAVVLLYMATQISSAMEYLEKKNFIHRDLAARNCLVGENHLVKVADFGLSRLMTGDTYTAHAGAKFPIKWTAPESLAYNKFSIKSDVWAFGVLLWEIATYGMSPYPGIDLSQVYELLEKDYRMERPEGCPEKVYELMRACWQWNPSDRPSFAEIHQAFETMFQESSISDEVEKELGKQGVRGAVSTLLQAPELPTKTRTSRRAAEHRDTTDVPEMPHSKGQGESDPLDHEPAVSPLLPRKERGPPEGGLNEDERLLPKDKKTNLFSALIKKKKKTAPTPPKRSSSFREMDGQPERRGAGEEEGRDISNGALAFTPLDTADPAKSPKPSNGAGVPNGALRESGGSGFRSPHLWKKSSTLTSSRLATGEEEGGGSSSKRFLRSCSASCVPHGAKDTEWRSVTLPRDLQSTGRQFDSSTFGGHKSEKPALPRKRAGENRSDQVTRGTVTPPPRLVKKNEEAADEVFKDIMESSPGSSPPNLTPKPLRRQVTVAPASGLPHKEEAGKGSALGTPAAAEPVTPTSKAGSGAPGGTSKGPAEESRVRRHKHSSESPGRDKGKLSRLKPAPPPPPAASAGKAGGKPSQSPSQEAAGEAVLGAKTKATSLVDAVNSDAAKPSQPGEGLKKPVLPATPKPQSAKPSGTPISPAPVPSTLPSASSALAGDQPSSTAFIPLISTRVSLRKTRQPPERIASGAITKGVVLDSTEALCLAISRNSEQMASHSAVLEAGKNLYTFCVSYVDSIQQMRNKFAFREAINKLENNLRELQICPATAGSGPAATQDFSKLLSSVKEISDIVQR
Chain of Epidermal growth factor receptor (Homo sapiens) (P00533 whole entry): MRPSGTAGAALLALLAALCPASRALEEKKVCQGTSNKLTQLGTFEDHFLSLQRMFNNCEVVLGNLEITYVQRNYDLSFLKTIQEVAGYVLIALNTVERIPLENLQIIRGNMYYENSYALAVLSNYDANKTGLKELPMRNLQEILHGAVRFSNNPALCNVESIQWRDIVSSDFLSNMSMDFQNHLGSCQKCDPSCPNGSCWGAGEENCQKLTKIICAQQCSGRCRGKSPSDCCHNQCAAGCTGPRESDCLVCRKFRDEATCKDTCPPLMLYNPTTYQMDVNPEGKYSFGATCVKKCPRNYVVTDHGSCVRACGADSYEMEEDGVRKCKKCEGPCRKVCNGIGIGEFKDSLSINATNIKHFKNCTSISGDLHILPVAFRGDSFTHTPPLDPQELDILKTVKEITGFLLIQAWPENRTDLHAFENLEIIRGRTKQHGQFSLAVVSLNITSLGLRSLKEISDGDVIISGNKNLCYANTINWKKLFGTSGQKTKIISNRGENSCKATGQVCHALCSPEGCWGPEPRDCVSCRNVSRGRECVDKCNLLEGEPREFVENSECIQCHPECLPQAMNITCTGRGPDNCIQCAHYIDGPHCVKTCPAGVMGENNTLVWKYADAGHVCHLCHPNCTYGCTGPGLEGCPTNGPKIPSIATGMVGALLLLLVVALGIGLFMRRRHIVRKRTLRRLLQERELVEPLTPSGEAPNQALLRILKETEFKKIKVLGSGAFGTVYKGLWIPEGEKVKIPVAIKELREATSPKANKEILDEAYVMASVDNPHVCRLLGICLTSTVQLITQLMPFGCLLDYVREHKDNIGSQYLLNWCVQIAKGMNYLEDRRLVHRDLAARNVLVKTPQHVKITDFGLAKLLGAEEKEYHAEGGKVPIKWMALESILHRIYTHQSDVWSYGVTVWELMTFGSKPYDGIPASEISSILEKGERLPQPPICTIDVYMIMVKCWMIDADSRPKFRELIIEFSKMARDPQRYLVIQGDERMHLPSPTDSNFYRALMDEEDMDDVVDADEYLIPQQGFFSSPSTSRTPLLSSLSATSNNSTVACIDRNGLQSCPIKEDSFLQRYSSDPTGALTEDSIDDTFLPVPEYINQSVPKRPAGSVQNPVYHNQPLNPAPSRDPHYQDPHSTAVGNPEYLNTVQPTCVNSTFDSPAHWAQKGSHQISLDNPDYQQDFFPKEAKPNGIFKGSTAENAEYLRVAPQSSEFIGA
Chain of Insulin-like growth factor 1 receptor (Homo sapiens) (P08069 31-736 limits assumed): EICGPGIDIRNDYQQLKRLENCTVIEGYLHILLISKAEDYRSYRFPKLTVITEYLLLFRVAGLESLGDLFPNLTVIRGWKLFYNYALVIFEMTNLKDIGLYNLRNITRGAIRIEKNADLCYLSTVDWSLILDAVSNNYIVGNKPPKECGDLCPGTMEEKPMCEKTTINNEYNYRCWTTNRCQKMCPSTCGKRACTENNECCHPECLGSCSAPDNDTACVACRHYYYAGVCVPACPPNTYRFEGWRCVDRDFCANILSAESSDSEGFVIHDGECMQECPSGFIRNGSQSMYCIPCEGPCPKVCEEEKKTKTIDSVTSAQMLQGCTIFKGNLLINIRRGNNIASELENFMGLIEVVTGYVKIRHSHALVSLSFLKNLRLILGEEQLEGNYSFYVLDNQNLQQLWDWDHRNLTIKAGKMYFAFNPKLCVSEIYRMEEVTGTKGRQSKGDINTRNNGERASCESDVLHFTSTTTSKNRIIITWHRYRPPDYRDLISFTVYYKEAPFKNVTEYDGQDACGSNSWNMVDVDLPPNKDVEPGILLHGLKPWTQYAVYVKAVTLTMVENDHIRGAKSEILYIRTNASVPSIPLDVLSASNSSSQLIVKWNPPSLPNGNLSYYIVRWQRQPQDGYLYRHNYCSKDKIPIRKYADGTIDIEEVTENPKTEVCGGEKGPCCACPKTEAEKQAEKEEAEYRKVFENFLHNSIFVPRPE
Chain of Insulin-like growth factor 1 receptor (Homo sapiens) (P08069 741-1367 limits assumed): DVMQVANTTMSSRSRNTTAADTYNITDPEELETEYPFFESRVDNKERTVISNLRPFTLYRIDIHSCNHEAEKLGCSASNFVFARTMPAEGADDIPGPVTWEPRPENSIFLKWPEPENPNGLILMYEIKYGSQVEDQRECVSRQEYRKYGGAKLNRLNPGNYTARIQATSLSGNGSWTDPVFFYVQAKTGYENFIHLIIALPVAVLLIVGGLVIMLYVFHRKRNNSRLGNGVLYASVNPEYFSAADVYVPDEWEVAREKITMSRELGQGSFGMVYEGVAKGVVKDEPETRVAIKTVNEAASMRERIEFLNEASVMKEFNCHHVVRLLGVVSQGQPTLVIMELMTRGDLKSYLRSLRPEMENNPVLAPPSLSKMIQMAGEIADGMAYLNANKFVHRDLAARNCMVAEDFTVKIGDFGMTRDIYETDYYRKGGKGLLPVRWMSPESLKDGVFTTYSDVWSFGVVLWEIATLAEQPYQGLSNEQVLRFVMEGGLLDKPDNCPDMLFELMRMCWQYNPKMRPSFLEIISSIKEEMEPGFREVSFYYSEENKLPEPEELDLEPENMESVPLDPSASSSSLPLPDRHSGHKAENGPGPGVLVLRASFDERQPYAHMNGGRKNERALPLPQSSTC
Chain of High affinity nerve growth factor receptor (Homo sapiens) (P04629 33-796 limits assumed): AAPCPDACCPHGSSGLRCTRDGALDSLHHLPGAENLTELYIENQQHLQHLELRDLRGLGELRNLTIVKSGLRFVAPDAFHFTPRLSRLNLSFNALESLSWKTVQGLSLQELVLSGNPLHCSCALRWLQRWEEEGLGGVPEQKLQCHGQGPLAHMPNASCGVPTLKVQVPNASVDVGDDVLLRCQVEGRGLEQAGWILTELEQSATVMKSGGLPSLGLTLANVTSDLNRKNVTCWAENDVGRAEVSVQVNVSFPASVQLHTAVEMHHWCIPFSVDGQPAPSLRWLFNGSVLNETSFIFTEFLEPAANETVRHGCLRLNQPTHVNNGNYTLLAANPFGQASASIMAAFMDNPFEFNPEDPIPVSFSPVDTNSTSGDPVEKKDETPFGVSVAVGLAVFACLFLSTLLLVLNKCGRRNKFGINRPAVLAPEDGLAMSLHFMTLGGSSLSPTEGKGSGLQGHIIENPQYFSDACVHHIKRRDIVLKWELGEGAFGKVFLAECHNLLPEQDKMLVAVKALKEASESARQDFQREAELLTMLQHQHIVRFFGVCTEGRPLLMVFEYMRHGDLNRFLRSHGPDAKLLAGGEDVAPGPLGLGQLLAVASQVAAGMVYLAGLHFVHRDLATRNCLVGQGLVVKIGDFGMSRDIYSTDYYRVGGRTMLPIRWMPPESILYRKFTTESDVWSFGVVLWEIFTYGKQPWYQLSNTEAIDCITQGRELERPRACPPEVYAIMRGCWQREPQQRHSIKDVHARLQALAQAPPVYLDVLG
Chain of Dual specificity mitogen-activated protein kinase kinase 1 (Homo sapiens) (Q02750 whole entry): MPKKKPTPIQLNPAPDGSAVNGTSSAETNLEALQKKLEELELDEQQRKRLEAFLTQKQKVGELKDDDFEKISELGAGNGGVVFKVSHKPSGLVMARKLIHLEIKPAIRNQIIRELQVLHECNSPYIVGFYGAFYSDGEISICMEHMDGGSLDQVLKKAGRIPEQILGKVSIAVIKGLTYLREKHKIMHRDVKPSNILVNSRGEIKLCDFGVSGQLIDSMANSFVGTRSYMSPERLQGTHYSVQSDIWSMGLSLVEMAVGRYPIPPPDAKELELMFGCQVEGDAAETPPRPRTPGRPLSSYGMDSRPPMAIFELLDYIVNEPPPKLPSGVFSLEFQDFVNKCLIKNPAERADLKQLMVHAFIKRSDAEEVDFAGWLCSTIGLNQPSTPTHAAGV

Activity [1]: 102%
Activity [2]: 99.3%
Activity [3]: 109%
Activity [4]: 114%
Activity [5]: 98.9%
Activity [6]: 100%
inhibition (Homo sapiens [7]): Active
inhibition (Homo sapiens [8]): > 70%
EC50 (K562): 160 nM
inhibition [9]: inactive
Activity [10]: 123%
inhibition (Homo sapiens [11]): Active
inhibition [12]: Active
Activity [13]: 94%
Activity [14]: 101%
Compound: CCCCCCNc1ncnc2c1ncn2[C@@H]1O[C@H](COS(N)(=O)=O)[C@@H](O)[C@H]1O

Source: ChEMBL document CHEMBL2016531, “Identification of NAE Inhibitors Exhibiting Potent Activity in Leukemia Cells: Exploring the Structural Determinants of NAE Specificity” (ACS Med Chem Lett, 2011)
